Efa HMGR inh: blocks class II HMG-CoA reductase of Enterococcus faecalis. purified E. faecalis HMGR, NADPH absorbance 340 nm kinetic. inhibition, % at 10 µM. 190,000 tested, 0.41% active. AID 1066;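 active = inhibition above a set limit, the median over all tested compounds plus 3 SD, cut at about 9.5% in these data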;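 also: enzyme runs in reverse so mevalonate oxidation gives rising NADPH absorbance; 0% = complete reaction with DMSO and 100% = background rate lacking mevalonate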
Yeast lifespan up: yeast lifespan extension; S. cerevisiae growth with nicotinamide, OD615; deaD strain in restrictive glucose medium; inhibition of the nicotinamide effect, % at 10 µM; 130,000 tested, 0.68% active; AID 775;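 active = inhibition above a set limit, placed 3 SD over the median of all compounds, cut at about 26% in these data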;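 also: 0% = nicotinamide-treated wells and 100% = cells grown without nicotinamide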
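Assay system: DeaD-strain S. cerevisiae. Medium: CSMM-D glucose medium, restrictive. Reagent: nicotinamide, 1.5 mM, co-present with compound. Compound: 10 µM single point, 0.25% DMSO. Schedule: culture preincubation 4 h, compound exposure 48 h, both 30 °C. Detection: absorbance at 615 nm.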
BB579 growth dn: yeast BB579 growth reduction in restrictive medium | S. cerevisiae BB579 growth, OD615, 48 h | 140,000 tested, 0.51% active | inhibition, % at 10 µM;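 active = inhibition above a set limit, 3 SD over the mean compound inhibition, cut at about 44% in these data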
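Assay system: S. cerevisiae DeaD strain BB579 yeast. Medium: CSMM-D restrictive synthetic medium containing dextrose (glucose). Times: 4 h cell preincubation, 48 h compound exposure, 30 °C humidified. Signal: OD615 turbidity measurement. Benchmarks: positive control amphotericin B 10 µg/mL.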
sdo1 growth: restores growth of sdo1-depleted yeast; S. cerevisiae sdo1-depleted JHY4D growth rescue, OD600 30 h; active compounds read high; pdr5 snq2 efflux-pump mutant strain; AID 817; 140,000 tested, 0.21% active; z-score at 10 µM;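 active = z-score above 3 at both the 24 hr and the 30 hr optical density reads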;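 also: z-score against mean and SD of all compound wells on the same plate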
Numbers without * were called inactive; · = no result given. Rows were chosen to be rich in hits. Some 1.3% of all compounds tested hit in one or more screens of this group.

SMILES	Efa HMGR inh	Yeast lifespan up	BB579 growth dn	sdo1 growth
COC(=O)C1=C(CSc2nc3c(cc2C#N)CN(C)CC3)OC(N)=C(C#N)C1c1ccc(F)cc1 (centres undefined)	14*	·	-51	-0.41
Cc1nc2ccccc2n1CC(O)COc1ccccc1Cl (centres undefined)	11*	·	·	·
C=CCN1C(=O)C(C)(C)N(C(C)=O)c2ccccc21	-3	28*	-31	0.09
O=C(O)c1cccc(Oc2ccc([N+](=O)[O-])cc2)c1	-7	-1	5	1.8
C=C(C)Cn1c(-c2ccncc2)n[nH]c1=S	19*	·	·	·
COc1ccccc1CNC(=O)N/C=C/c1ccc(Cl)cc1	0	·	·	·
NC(=O)c1sc2nc(-c3ccco3)ccc2c1N	-7	-24	53*	-0.56
CCN1CCCc2cc(CN(CCN3CCOCC3)C(=S)Nc3ccccc3OC)ccc21	1	·	·	·
O=C(c1ccccc1)C1C(=O)c2ccccc2C1=O	-3	27*	-9	1.1
O=c1cc(CSc2ccc([N+](=O)[O-])cc2)nc2sccn12	15*	·	·	·
O=C1c2ccccc2C(Nc2ccc3c(c2)OCCO3)N1c1ccc(Cl)cn1 (centres undefined)	-2	3	-36	-1.3
CCOc1ccc(S(=O)(=O)N(C)CCO)cc1-c1nc2c(C(C)(C)C)nn(C)c2c(=O)[nH]1	25*	3	-29	0.47
CCN(CC)C(=O)c1ccc(N)cc1	-3	·	·	·
CC(C)(C)c1cc(CSC(=S)NC2CCS(=O)(=O)C2)c(Br)c(C(C)(C)C)c1 (centres undefined)	-4	·	·	·
O=C(/C(=N\Nc1ccccc1)Sc1nnnn1-c1ccccc1)c1ccccc1	-3	30*	-39	-0.49
COC(CNC(=O)CNC(=S)N(Cc1ccccc1)Cc1cccnc1)OC	9.6*	·	·	·
CC(NCCC(c1ccccc1)c1ccccc1)c1ccccc1 (centres undefined)	19*	-1	-18	-1.7
Cc1cc(N=Cc2c(O)ccc3ccccc23)no1	-4	43*	-13	2.4
CC(C)N=c1scc(-c2cccs2)n1/N=C/c1ccc(O)c(O)c1O	-2	2	96*	-1.3
CN(C(=O)COC(=O)CNC(=O)C12CC3CC(CC(C3)C1)C2)C1CCS(=O)(=O)C1 (centres undefined)	4	-3	-24	0.93
Cc1ccc(NS(=O)(=O)c2cccc([N+](=O)[O-])c2)nc1	-2	·	·	·
CN(Cc1ccccc1)C(=O)c1nn2cccnc2c1Cl	2	·	·	·
OCC1CCCCN1C(=S)Nc1cccc(Cl)c1 (centres undefined)	-5	·	·	·
CC1(C)Cc2ccccc2-c2nnc(SCC(=O)Nc3ccc4c(c3)OCO4)n21	2	81*	19	1.5
CC1=NN(c2ccc(Cl)cc2)C(=O)/C1=C\c1cccn1-c1ccc(S(N)(=O)=O)cc1	7	-4	-50	-1.1
SMILES	Efa HMGR inh	Yeast lifespan up	BB579 growth dn	sdo1 growth
CCc1cc2c3c(c1)C1(C(=O)N3C(C)(C)C=C2C)C(C#N)=C(N)Oc2[nH]c(=O)[nH]c(=O)c21 (centres undefined)	-4	·	·	·
COc1ccc(S(=O)(=O)NCC2CCC(C(=O)NCC(OC)OC)CC2)cc1 (centres undefined)	-2	·	·	·
Cc1nc(Nc2ccc(Cl)cc2Cl)sc1C(=O)Nc1ccccc1	-6	-5	-30	-1.6
CCCC(=O)Nc1nc2ccc(OC)cc2s1	0	-8	-29	-0.81
CCOC(=O)C(C(=O)OCC)c1cc(Br)c2noc3c2c1C(=O)c1ccccc1-3	-7	46*	-25	-1.1
O=C1/C(=N/n2cnnc2)c2ccccc2N1Cc1ccccc1	-2	39*	-42	-0.02
Cc1ccc(SCc2cc(=O)n3ccsc3n2)c(C)c1	-2	-5	-9	0.4
CC(=O)n1cc(C(C[N+](=O)[O-])SCCN)c2ccccc21 (centres undefined)	-4	-19	73*	-1.9
CCOC(=O)CC1COCCN1Cc1cn(C)nc1-c1ccccc1F (centres undefined)	0	·	·	·
COc1ccc(/C=C/CN2CCN(Cc3ccc(F)cc3)C(CCO)C2)cc1 (centres undefined)	2	·	·	·
CCOC(=O)c1c(NC(=O)CSc2nnc(C)s2)sc2c1CCC(CC)C2 (centres undefined)	14*	·	-22	-0.84
Cn1c(=O)c(C(=O)CSc2ccccc2)c(N)n(Cc2ccccc2)c1=O	14*	·	·	·
CCOc1cc(/C=C\[N+](=O)[O-])ccc1OCC(=O)Nc1ccccc1C	1	92*	-42	-1.1
CCN1/C(=C/c2ccc3cc(C)cc(C)c3[n+]2CC)Sc2cc(C)ccc21	-5	·	·	·
COc1ccccc1N(CC(O)Cn1ccnc1C)S(=O)(=O)c1ccc(C)cc1 (centres undefined)	9	·	·	·
Cc1cccc(C(=O)N2CCC(=O)N(C(COCc3ccccc3)Cc3ccccc3)CC2)c1 (centres undefined)	15*	9	-31	-1.1
